In ChEMBL document CHEMBL1817593, “C5'-Alkyl Substitution Effects on Digitoxigenin α-l-Glycoside Cancer Cytotoxicity” (ACS Med Chem Lett, 2011):

Experiments:
[1] = tested on: NCI-H460; test: Induction of apoptosis in human NCI-H460 cells in serum free medium at 50 nM after 12 hrs by Hoechst 33342/propidium iodide staining based fluorescence microscopy; assay type: functional
Outline: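 NCI-H460 cells exposed to a single 50 nM concentration for 12 h. Cells stained with Hoechst 33342 and propidium iodide. Blue cells with condensed or fragmented nuclei were scored as apoptotic and red, ruptured cells as necrotic. Result given as % apoptotic cell death; N = 6, one-way ANOVA.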

[2] = tested on: NCI-H460; test: Cytotoxicity against human NCI-H460 cells assessed as cell death in serum free medium at 10 nM after 12 hrs by Hoechst 33342/propidium iodide staining based fluorescence microscopy; assay type: functional
Outline: (§1)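 NCI-H460 human lung cancer cells exposed 12 h to 10 nM–10 μM drug, including a 50 nM single-concentration test. Nuclei were stained with Hoechst 33342 and necrotic cells with propidium iodide. Apoptotic cells were scored by condensed or fragmented blue nuclei and necrotic cells by red PI staining. Total cell death (apoptosis plus necrosis) was recorded; N = 6.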

[3] = tested on: NCI-H460; test: Cytotoxicity against human NCI-H460 cells assessed as cell death in serum free medium at 50 nM after 12 hrs by Hoechst 33342/propidium iodide staining based fluorescence microscopy; assay type: functional; outline: as §1
[4] = tested on: NCI-H460; test: Cytotoxicity against human NCI-H460 cells assessed as cell death in serum free medium at 100 nM after 12 hrs by Hoechst 33342/propidium iodide staining based fluorescence microscopy; assay type: functional; outline: as §1
[5] = tested on: NCI-H460; test: Cytotoxicity against human NCI-H460 cells assessed as cell death in serum free medium at 250 nM after 12 hrs by Hoechst 33342/propidium iodide staining based fluorescence microscopy; assay type: functional; outline: as §1
[6] = tested on: NCI-H460; test: Cytotoxicity against human NCI-H460 cells assessed as cell death in serum free medium at 500 nM after 12 hrs by Hoechst 33342/propidium iodide staining based fluorescence microscopy; assay type: functional; outline: as §1
[7] = tested on: NCI-H460; test: Cytotoxicity against human NCI-H460 cells assessed as cell death in serum free medium at 1000 nM after 12 hrs by Hoechst 33342/propidium iodide staining based fluorescence microscopy; assay type: functional; outline: as §1
[8] = tested on: NCI-H460; test: Induction of apoptosis in human NCI-H460 cells in serum free medium after 12 hrs by Hoechst 33342/propidium iodide staining based fluorescence microscopy; assay type: functional, cell-based; conditions: for IC50: NCI-H460, 12 h
Outline: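 NCI-H460 cells treated for 12 h at 10 nM to 10 μM. Total cell death (apoptosis plus necrosis) scored by Hoechst 33342/propidium iodide staining, with N = 6 and two-way ANOVA. IC50 obtained by nonlinear regression. Table values are the mean of three independent experiments with duplicate determinations.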

[9] = tested on: NCI-H460; test: Cytotoxicity against human NCI-H460 cells assessed as cell viability at 50 nM after 48 hrs by MTT assay; assay type: functional; conditions: NCI-H460, 48 h, read-out: Activity
Outline: (§2)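 Viability of NCI-H460 cells was measured by MTT (mitochondrial enzymatic activity) after 48 h exposure, within a dose series spanning 1 nM–10 μM. N = 9, analysed by two-way ANOVA.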

[10] = tested on: NCI-H460; test: Cytotoxicity against human NCI-H460 cells assessed as cell viability at 100 nM after 48 hrs by MTT assay; assay type: functional; conditions: NCI-H460, 48 h, read-out: Activity; outline: as §2
[11] = tested on: NCI-H460; test: Cytotoxicity against human NCI-H460 cells assessed as cell viability at 500 nM after 48 hrs by MTT assay; assay type: functional; conditions: NCI-H460, 48 h, read-out: Activity; outline: as §2
[12] = tested on: NCI-H460; test: Cytotoxicity against human NCI-H460 cells assessed as cell viability at 1000 nM after 48 hrs by MTT assay; assay type: functional; conditions: NCI-H460, 48 h, read-out: Activity; outline: as §2
[13] = tested on: HL-60(TB); test: Cytotoxicity against human HL-60(TB) cells after 48 hrs by sulforhodamine B assay; assay type: functional; conditions: HL-60, 48 h
[14] = tested on: SR; test: Cytotoxicity against human SR cells after 48 hrs by sulforhodamine B assay; assay type: functional
[15] = tested on: A549; test: Cytotoxicity against human A549/ATCC cells after 48 hrs by sulforhodamine B assay; assay type: functional; conditions: A549, 48 h
[16] = tested on: HOP-62; test: Cytotoxicity against human HOP62 cells after 48 hrs by sulforhodamine B assay; assay type: functional; conditions: HOP-62, 48 h
[17] = tested on: NCI-H522; test: Cytotoxicity against human NCI-H522 cells after 48 hrs by sulforhodamine B assay; assay type: functional; conditions: NCI-H522, 48 h
[18] = tested on: HT-29; test: Cytotoxicity against human HT-29 cells after 48 hrs by sulforhodamine B assay; assay type: functional; conditions: HT-29, 48 h
[19] = tested on: KM12; test: Cytotoxicity against human KM12 cells after 48 hrs by sulforhodamine B assay; assay type: functional; conditions: KM12, 48 h
[20] = tested on: SW-620; test: Cytotoxicity against human SW620 cells after 48 hrs by sulforhodamine B assay; assay type: functional; conditions: SW-620, 48 h
[21] = tested on: SF-539; test: Cytotoxicity against human SF539 cells after 48 hrs by sulforhodamine B assay; assay type: functional; conditions: SF-539, 48 h
[22] = tested on: SNB-19; test: Cytotoxicity against human SNB19 cells after 48 hrs by sulforhodamine B assay; assay type: functional; conditions: SNB-19, 48 h
[23] = tested on: PC-3; test: Cytotoxicity against human PC3 cells after 48 hrs by sulforhodamine B assay; assay type: functional; conditions: PC-3, 48 h
[24] = tested on: LOX IMVI; test: Cytotoxicity against human LOXIMVI cells after 48 hrs by sulforhodamine B assay; assay type: functional
[25] = tested on: SK-MEL-5; test: Cytotoxicity against human SK-MEL-5 cells after 48 hrs by sulforhodamine B assay; assay type: functional; conditions: SK-MEL-5, 48 h
[26] = tested on: UACC-257; test: Cytotoxicity against human UACC257 cells after 48 hrs by sulforhodamine B assay; assay type: functional; conditions: UACC-257, 48 h
[27] = tested on: UACC-62; test: Cytotoxicity against human UACC62 cells after 48 hrs by sulforhodamine B assay; assay type: functional; conditions: UACC-62, 48 h
[28] = tested on: IGROV-1; test: Cytotoxicity against human IGROV1 cells after 48 hrs by sulforhodamine B assay; assay type: functional; conditions: IGROV-1, 48 h
[29] = tested on: OVCAR-4; test: Cytotoxicity against human OVCAR4 cells after 48 hrs by sulforhodamine B assay; assay type: functional; conditions: OVCAR-4, 48 h
[30] = tested on: OVCAR-5; test: Cytotoxicity against human OVCAR5 cells after 48 hrs by sulforhodamine B assay; assay type: functional; conditions: OVCAR-5, 48 h
[31] = tested on: SK-OV-3; test: Cytotoxicity against human SKOV3 cells after 48 hrs by sulforhodamine B assay; assay type: functional; conditions: SK-OV-3, 48 h
[32] = tested on: A498; test: Cytotoxicity against human A498 cells after 48 hrs by sulforhodamine B assay; assay type: functional; conditions: A498, 48 h
[33] = tested on: ACHN; test: Cytotoxicity against human ACHN cells after 48 hrs by sulforhodamine B assay; assay type: functional
[34] = tested on: RXF 393; test: Cytotoxicity against human RXF393 cells after 48 hrs by sulforhodamine B assay; assay type: functional; conditions: RXF 393, 48 h
[35] = tested on: UO-31; test: Cytotoxicity against human UO31 cells after 48 hrs by sulforhodamine B assay; assay type: functional; conditions: UO-31, 48 h
[36] = tested on: MCF7; test: Cytotoxicity against human MCF7 cells after 48 hrs by sulforhodamine B assay; assay type: functional; conditions: MCF7, 48 h
[37] = tested on: MDA-MB-435; test: Cytotoxicity against human MDA-MB-435 breast cancer cells after 48 hrs by sulforhodamine B assay; assay type: functional; conditions: MDA-MB-435, 48 h
[38] = tested on: NCI-H460; test: Growth inhibition of human NCI-H460 cells after 48 hrs by MTT assay; assay type: functional
Outline: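 NCI-H460 viability measured by MTT (mitochondrial enzymatic activity) after 48 h exposure at 1 nM to 10 μM. GI50 derived from dose-response curves, with N = 9 and two-way ANOVA. Values are the mean of three independent experiments with duplicate determinations.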

Compound | Activity [1] [%] | Activity [2] [%] | Activity [3] [%] | Activity [4] [%] | Activity [5] [%] | Activity [6] [%] | Activity [7] [%] | Activity [8] | IC50 [8] [nM] | viability at 0.05 µM [9] [%] | viability at 0.1 µM [10] [%] | viability at 0.5 µM [11] [%] | viability at 1 µM [12] [%] | GI50 [13] [nM] | GI50 [14] [nM] | GI50 [15] [nM] | GI50 [16] [nM] | GI50 [17] [nM] | GI50 [18] [nM] | GI50 [19] [nM] | also measured
CC(C)[C@@H]1O[C@@H](O[C@H]2CC[C@@]3(C)[C@H](CC[C@@H]4[C@@H]3CC[C@]3(C)[C@@H](C5=CC(=O)OC5)CC[C@]43O)C2)CC[C@H]1O | 11.993 | 9.96 | 14.48 | 18.89 | 22.73 | 50.85 | 90.66 | Dose-dependent effect | 533 | 22.2 | 12.4 | 6.35 | 5.21 | 14.3 | 37.2 | 17.7 | 31.1 | 26 | 41.9 | 152 | GI50 [20]: 42.8 nM; GI50 [21]: 27.6 nM; GI50 [22]: 185 nM; GI50 [23]: 61.9 nM; GI50 [24]: 26.9 nM; GI50 [25]: 22.6 nM; GI50 [26]: 122 nM; GI50 [27]: 119 nM; GI50 [28]: 54.2 nM; GI50 [29]: 123 nM; GI50 [30]: 107 nM; GI50 [31]: 118 nM; GI50 [32]: 90.1 nM; GI50 [33]: 17 nM; GI50 [34]: 14 nM; GI50 [35]: 23.4 nM; GI50 [36]: 161 nM; GI50 [37]: 150 nM; GI50 [38]: Dose-dependent effect; GI50 ([38]; NCI-H460, 48 h): 8 nM
CC(C)C[C@@H]1O[C@@H](O[C@H]2CC[C@@]3(C)[C@H](CC[C@@H]4[C@@H]3CC[C@]3(C)[C@@H](C5=CC(=O)OC5)CC[C@]43O)C2)CC[C@H]1O | 9.2821 | 10.03 | 13.06 | 17.69 | 21.86 | 62.18 | 94.8 | Dose-dependent effect | 458 | 25.1 | 18.5 | 4.88 | 3.64 | 18.3 | 23 | 13.4 | 23.1 | 23.6 | 31.5 | 55.9 | GI50 [20]: 32 nM; GI50 [21]: 23.8 nM; GI50 [22]: 58.9 nM; GI50 [23]: 46.3 nM; GI50 [24]: 27.2 nM; GI50 [25]: 27.7 nM; GI50 [26]: 31.3 nM; GI50 [27]: 50.5 nM; GI50 [28]: 29.9 nM; GI50 [29]: 85.5 nM; GI50 [30]: 113 nM; GI50 [31]: 43.1 nM; GI50 [32]: 27 nM; GI50 [33]: 12.2 nM; GI50 [34]: 18.6 nM; GI50 [35]: 27.7 nM; GI50 [36]: 52.8 nM; GI50 [37]: 149 nM; GI50 [38]: Dose-dependent effect; GI50 ([38]; NCI-H460, 48 h): 8 nM
